Our source for the EC50 and Ki values is ChEMBL document CHEMBL1132110, “Design and fast synthesis of C-terminal duplicated potent C(2)-symmetric P1/P1'-modified HIV-1 protease inhibitors” (J Med Chem, 1999).

The test system of experiment [1] is MT4. Put plainly: The anti-HIV activity was evaluated in MT-4 cells using colorimetric XTT assay. MT-4 cells were infected with HIV-1,IIb (in vitro). The format is functional. As to conditions: Homo sapiens, read-out: ED50 (the source's name). The procedure, abridged: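 MT4 cells (2 × 10⁴ per well) infected with HIV-1 IIIB at 10–50 TCID50/well. Compounds came from 10 mg/mL DMSO stocks, diluted in medium and added to the cells. Viability was read by XTT after 6 days to monitor the cytopathic effect, and the 50% effective dose (ED50) was determined.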
Background: Tetrazolium assays rely on reduction of a dye to a coloured formazan, in cell work by metabolically active cells.

Experiment [2] concerns MT4. Put plainly: The anti-HIV activity in the presence of MT-4 cells infected mutants HIV-1:M46I,V82F,[…]. The format is functional. As to conditions: Homo sapiens, read-out: ED50 (the source's name). In outline:
(§1)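 MT4 cells (2 × 10⁴/well) infected with ritonavir-selected mutant HIV-1 (10–50 TCID₅₀/well). Mutants came from passaging cell-free virus under stepwise-increased ritonavir, then one passage without drug; protease gene sequenced. Compounds from 10 mg/mL DMSO stocks diluted in medium. Viability read by XTT after 6 days; ED50 taken as 50% dose.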

Experiment [3] deals with MT4. Put plainly: The anti-HIV activity in the presence of human serum(hs) performed in MT-4 cells iwith AB+ serum. It counts as functional. The note with it: read-out: ED50 (the source's name). The procedure, abridged:
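MT4 cells infected with HIV-1 IIIB; compounds diluted in human AB+ serum and added after 1 h virus adsorption, final medium 50% human serum plus 10% fetal calf serum. Viral replication measured after 6 days as HIV p24 antigen; ED50 derived.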

Experiment [4] deals with MT4. Put plainly: The anti-HIV activity in the presence of human serum(hs) performed in MT-4 cells with AB+ serum. It counts as functional. The note with it: read-out: ED50 (the source's name). In outline:
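MT4 cells infected with HIV-1 IIIB. Compounds diluted in human AB+ serum were added after 1 h of virus adsorption. Final medium held 50% human serum plus 10% fetal calf serum. Viral replication was read after 6 days as HIV p24 antigen, and the ED50 was derived.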

Experiment [5] has as its system MT4. Description: The anti-HIV activity in the presence of MT-4 cells infected mutants HIV-1:V32I,M46I,V82A. The note with it: Homo sapiens, read-out: ED50 (the source's name). It counts as functional. The procedure, abridged: as §1
The target in experiment [6] is Human immunodeficiency virus type 1 protease (Human immunodeficiency virus 1, UniProt Q72874). Description: Inhibitory activity against HIV-1 protease expressed in Escherichia coli.

Bounds are passed on as bounds.

Consider `CNC(=O)[C@@H](NC(=O)[C@H](OCc1ccccc1)[C@H](O)[C@@H](O)[C@@H](OCc1ccccc1)C(=O)N[C@H](C(=O)NC)C(C)C)C(C)C`, for which the EC50 in the experiment with MT4 [1] was 1500 nM; in the experiment on MT4 [2] it was 20000 nM; in the experiment on MT4 [3], 20000 nM.
`CNC(=O)[C@@H](NC(=O)[C@H](OCc1ccc(-c2cccnc2)cc1)[C@H](O)[C@@H](O)[C@@H](OCc1ccc(-c2cccnc2)cc1)C(=O)N[C@H](C(=O)NC)C(C)C)C(C)C`: the EC50 in the experiment on MT4 [4] is 20000 nM; in the experiment on MT4 [1] it was 2500 nM; in the experiment on MT4 [5], greater than 3000 nM; with MT4 [2], greater than 3000 nM. For the same compound, affinity in experiment [6] was put at a Ki of 0.3 nM.
Regarding `CNC(=O)[C@@H](NC(=O)[C@H](OCc1ccc(Br)cc1)[C@H](O)[C@@H](O)[C@@H](OCc1ccc(Br)cc1)C(=O)N[C@H](C(=O)NC)C(C)C)C(C)C`, the EC50 came to 2100 nM in the experiment with MT4 [4], 800 nM in the experiment with MT4 [1], 1200 nM in the experiment with MT4 [5] and 1000 nM in the experiment on MT4 [2]. Also, in experiment [6], the inhibition constant (Ki) (commonly the dissociation constant of the complex between target and ligand, obtained from inhibition or displacement) is 0.3 nM.
The like results for `CNC(=O)[C@@H](NC(=O)[C@H](OCc1ccc(-c2ccccc2)cc1)[C@H](O)[C@@H](O)[C@@H](OCc1ccc(-c2ccccc2)cc1)C(=O)N[C@H](C(=O)NC)C(C)C)C(C)C` were, in that order, 800 nM, 40 nM, 400 nM, 700 nM and 0.7 nM.
For the compound `CNC(=O)[C@@H](NC(=O)[C@H](OCc1ccc(/C=C/C(=O)OC)cc1)[C@H](O)[C@@H](O)[C@@H](OCc1ccc(/C=C/C(=O)OC)cc1)C(=O)N[C@H](C(=O)NC)C(C)C)C(C)C`, the EC50 stood at 5700 nM with MT4 [4] and 800 nM in the experiment on MT4 [1]. The compound also yielded a Ki in experiment [6] of 0.09 nM.
Consider `CNC(=O)[C@@H](NC(=O)[C@H](OCc1ccc(-c2ccsc2)cc1)[C@H](O)[C@@H](O)[C@@H](OCc1ccc(-c2ccsc2)cc1)C(=O)N[C@H](C(=O)NC)C(C)C)C(C)C`, for which the EC50 stood at 800 nM with MT4 [4], 40 nM in the experiment on MT4 [1], 300 nM with MT4 [5] and 200 nM in the experiment with MT4 [2].
On to `CNC(=O)[C@@H](NC(=O)[C@H](OCc1ccc(-c2ccccn2)cc1)[C@H](O)[C@@H](O)[C@@H](OCc1ccc(-c2ccccn2)cc1)C(=O)N[C@H](C(=O)NC)C(C)C)C(C)C`, for which the EC50 was determined as 3600 nM in the experiment with MT4 [4] and 800 nM in the experiment on MT4 [1]. Besides, the Ki in experiment [6] turned out to be 0.6 nM.
Take `CNC(=O)[C@@H](NC(=O)[C@H](OCc1ccc(-c2cccc([N+](=O)[O-])c2)cc1)[C@H](O)[C@@H](O)[C@@H](OCc1ccc(-c2cccc([N+](=O)[O-])c2)cc1)C(=O)N[C@H](C(=O)NC)C(C)C)C(C)C`: the EC50 was 1100 nM in the experiment on MT4 [4], 50 nM with MT4 [1], 1100 nM with MT4 [5] and 40 nM with MT4 [2]. For the same compound, the Ki in experiment [6] stood at 1.4 nM.
With `CNC(=O)[C@@H](NC(=O)[C@H](OCc1ccc(-c2cccs2)cc1)[C@H](O)[C@@H](O)[C@@H](OCc1ccc(-c2cccs2)cc1)C(=O)N[C@H](C(=O)NC)C(C)C)C(C)C`, the EC50 was 1000 nM in the experiment with MT4 [4], 40 nM in the experiment with MT4 [1], 300 nM in the experiment on MT4 [5] and 200 nM with MT4 [2]. Also, in experiment [6], affinity was put at a Ki of 1.2 nM.
Regarding `CNC(=O)[C@@H](NC(=O)[C@H](OCc1ccc(C2=C(O)C(=O)CCC2)cc1)[C@H](O)[C@@H](O)[C@@H](OCc1ccc(C2=C(O)C(=O)CCC2)cc1)C(=O)N[C@H](C(=O)NC)C(C)C)C(C)C`, the EC50 with MT4 [4] turned out to be 20000 nM; in the experiment on MT4 [1], 3700 nM. The Ki in experiment [6] is 0.3 nM.
For the compound `CNC(=O)[C@@H](NC(=O)[C@H](OCc1ccc(-c2nccs2)cc1)[C@H](O)[C@@H](O)[C@@H](OCc1ccc(-c2nccs2)cc1)C(=O)N[C@H](C(=O)NC)C(C)C)C(C)C`, the EC50 with MT4 [4] was 400 nM; with MT4 [1], 300 nM; in the experiment with MT4 [5], greater than 3000 nM; in the experiment on MT4 [2] it was greater than 3000 nM. This compound also displayed a Ki in experiment [6] of 0.6 nM.
Regarding `CNC(=O)[C@@H](NC(=O)[C@H](OCc1ccc(CCc2ccccc2)cc1)[C@H](O)[C@@H](O)[C@@H](OCc1ccc(CCc2ccccc2)cc1)C(=O)N[C@H](C(=O)NC)C(C)C)C(C)C`, in the experiment with MT4 [1], the EC50 was determined as 2100 nM. This compound also showed a Ki in experiment [6] of 3.8 nM.
